Measured values: ChEMBL document CHEMBL5223168, “Using Imidazo[2,1-b][1,3,4]thiadiazol Skeleton to Design and Synthesize Novel MNK Inhibitors” (ACS Med Chem Lett, 2023)
Activity calls are given as the source filed them. The rule behind the calls is not given here.

Columns and labels:
[1] = test system: MAP kinase-interacting kinase MNK1/2 (Homo sapiens); assay: Inhibition of MNK in human NCI-H446 cells assessed as inhibition of eIF4E phosphorylation at 3 uM incubated for 2 hrs by Western blot analysis
[2] = test system: A549; assay: Antitumor activity against human A549 cells xenografted in BALB/C nude mouse assessed as T/C ratio at 150 mg/kg, po QD for 14 days; assay type: functional; conditions: time 14 day
Summary of the method: (§1)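 A549 xenografts in nude mice; compound given orally once daily at 75 or 150 mg/kg for 14 days, irinotecan reference at 3 mg/kg; tumor growth tracked as T/C ratio (relative tumor proliferation rate); body weight monitored.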

[3] = molecular target: Eukaryotic translation initiation factor 4E (Homo sapiens) (UniProt P06730); assay: Inhibition of eIF4E phosphorylation in human MDA-MB-231 cells at 5 uM and measured upto 96 hrs by Western blot analysis; assay type: cell-based
Chain of Eukaryotic translation initiation factor 4E (Homo sapiens) (P06730 whole entry): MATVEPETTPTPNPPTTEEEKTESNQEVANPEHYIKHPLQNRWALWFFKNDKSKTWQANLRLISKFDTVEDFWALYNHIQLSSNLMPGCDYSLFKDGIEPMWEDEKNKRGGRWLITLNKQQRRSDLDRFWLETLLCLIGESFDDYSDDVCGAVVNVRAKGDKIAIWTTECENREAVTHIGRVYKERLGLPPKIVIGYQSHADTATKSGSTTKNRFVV
Summary of the method: (§2)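 Cells maintained with compound at 5 μM for up to 6 days for cell counts; eIF4E phosphorylation followed by immunoblot for up to 96 h.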

[4] = test system: MV4-11; assay: Induction of cell cycle arrest in human MV4-11 cells assessed as decrease in cyclin B1 level at 3 uM incubated for 24 hrs by Western blot analysis
[5] = test system: MAP kinase-interacting kinase MNK1/2 (Homo sapiens); assay: Inhibition of MNK in human NCI-H1299 cells assessed as inhibition of eIF4E phosphorylation at 3 uM incubated for 2 hrs by Western blot analysis
[6] = Clearance in mouse at 50 mg/kg, po and measured upto 24 hrs; assay type: ADME, organism-based; conditions: in vivo
[7] = AUC (0-t) in mouse at 25 mg/kg, iv and measured upto 24 hrs; assay type: ADME, organism-based; design: time < 24 hrs, dose 25 mg/kg, route iv; conditions: in vivo
[8] = test system: MDA-MB-231; assay: Antiproliferative activity against human MDA-MB-231 cells assessed as reduction in cell viability at 5 uM incubated upto 6 days by trypan blue assay; assay type: functional, cell-based; conditions: time <= 6.0 day
Summary of the method: (§3)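 A549 or MDA-MB-231 cells cultured with 5 μM compound for up to 6 days; cell number counted over time; p-eIF4E followed by immunoblot up to 96 h.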

[9] = molecular target: mTORC1 (Homo sapiens) (UniProt P42345+Q8N122+Q9BVC4); assay: Inhibition of mTORC1 in human LNCaP C4-2B cells assessed as inhibition of phosphorylation of rpS6 at Ser240/244 at 5 uM incubated for 2 hrs by Western blot analysis; assay type: cell-based
Chain of mTORC1 (Homo sapiens) (Q8N122 whole entry, looked up, other chains not shown): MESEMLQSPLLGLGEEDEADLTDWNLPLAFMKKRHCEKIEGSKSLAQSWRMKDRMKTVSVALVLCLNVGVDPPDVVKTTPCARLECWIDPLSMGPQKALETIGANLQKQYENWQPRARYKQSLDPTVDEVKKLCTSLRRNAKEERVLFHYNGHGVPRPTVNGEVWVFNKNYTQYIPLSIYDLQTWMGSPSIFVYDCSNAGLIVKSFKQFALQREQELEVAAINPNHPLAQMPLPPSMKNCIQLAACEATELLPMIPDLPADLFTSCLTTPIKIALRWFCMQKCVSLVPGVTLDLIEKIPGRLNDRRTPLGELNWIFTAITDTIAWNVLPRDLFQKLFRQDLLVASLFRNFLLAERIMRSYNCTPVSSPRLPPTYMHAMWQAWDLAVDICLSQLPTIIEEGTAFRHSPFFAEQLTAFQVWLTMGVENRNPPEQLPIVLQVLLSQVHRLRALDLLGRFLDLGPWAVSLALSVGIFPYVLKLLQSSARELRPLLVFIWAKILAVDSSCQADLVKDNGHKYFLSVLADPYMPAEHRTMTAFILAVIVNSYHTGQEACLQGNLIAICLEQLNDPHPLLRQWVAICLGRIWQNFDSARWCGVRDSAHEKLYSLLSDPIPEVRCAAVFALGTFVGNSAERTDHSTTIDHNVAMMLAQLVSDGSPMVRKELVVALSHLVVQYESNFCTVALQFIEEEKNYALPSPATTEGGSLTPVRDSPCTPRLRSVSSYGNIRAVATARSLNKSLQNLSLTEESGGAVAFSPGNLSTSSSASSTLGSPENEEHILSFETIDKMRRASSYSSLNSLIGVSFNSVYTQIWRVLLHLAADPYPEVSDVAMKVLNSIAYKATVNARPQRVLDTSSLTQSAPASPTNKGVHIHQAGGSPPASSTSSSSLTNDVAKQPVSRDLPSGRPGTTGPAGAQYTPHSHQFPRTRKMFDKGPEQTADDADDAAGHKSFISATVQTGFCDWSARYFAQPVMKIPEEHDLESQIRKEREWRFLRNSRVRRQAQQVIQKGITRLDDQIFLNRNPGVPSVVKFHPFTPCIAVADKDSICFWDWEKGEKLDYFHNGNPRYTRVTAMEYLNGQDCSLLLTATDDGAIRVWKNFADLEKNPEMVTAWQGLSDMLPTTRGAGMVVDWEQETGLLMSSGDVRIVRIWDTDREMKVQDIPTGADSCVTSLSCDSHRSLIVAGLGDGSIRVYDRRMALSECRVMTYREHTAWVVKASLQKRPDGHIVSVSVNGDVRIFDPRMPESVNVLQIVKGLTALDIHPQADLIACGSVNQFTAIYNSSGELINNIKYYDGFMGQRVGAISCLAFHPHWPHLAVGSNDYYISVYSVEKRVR
Chain of mTORC1 (Homo sapiens) (Q9BVC4 whole entry, looked up, other chains not shown): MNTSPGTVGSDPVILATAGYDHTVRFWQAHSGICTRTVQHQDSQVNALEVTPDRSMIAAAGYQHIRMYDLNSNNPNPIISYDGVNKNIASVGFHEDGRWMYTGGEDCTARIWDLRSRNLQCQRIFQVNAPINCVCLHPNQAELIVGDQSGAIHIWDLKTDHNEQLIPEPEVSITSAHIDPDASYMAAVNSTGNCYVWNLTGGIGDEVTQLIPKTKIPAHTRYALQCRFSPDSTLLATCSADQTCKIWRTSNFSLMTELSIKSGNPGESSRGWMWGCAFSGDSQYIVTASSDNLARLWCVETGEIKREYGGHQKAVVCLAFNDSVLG
Summary of the method: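 C4-2B prostate cancer cells treated with inhibitor; lysates probed by Western blot for p-eIF4E, p-S6K (Thr389), p-rpS6 (Ser240/244) and p-AKT (Ser473).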

[10] = test system: A549; assay: Induction of cell cycle arrest in human A549 cells assessed as accumulation of cells at G2/M phase at 5 uM incubated for 20 hrs by propidium iodide staining based flow cytometry (Rvb=15.5%); assay type: functional
[11] = test system: MAP kinase-interacting kinase MNK1/2 (Homo sapiens); assay: Inhibition of MNK in human SKM-1 cells assessed as inhibition of eIF4E phosphorylation at 10 uM incubated for 2 hrs by Western blot analysis
[12] = test system: MDA-MB-231; assay: Inhibition of colony formation in human MDA-MB-231 cells at 1 to 5 uM measured after 10 days by crystal violet staining based clonogenic assay; assay type: functional, cell-based; conditions: dose 1-5 µM, time 10.0 day
Summary of the method: (§4)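 Clonogenic assay over 10 days; cells treated with DMSO vehicle or compound at indicated concentrations, plates scanned and colonies quantified from three independent experiments.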

[13] = Half life in mouse at 50 mg/kg, po and measured upto 24 hrs; assay type: ADME, organism-based; conditions: in vivo
[14] = molecular target: MAP kinase-interacting serine/threonine-protein kinase 1 (Homo sapiens, UniProt Q9BUB5); assay: Inhibition of MNK1 (unknown origin) at 3 uM in presence of ATP by kinase assay
Chain of MAP kinase-interacting serine/threonine-protein kinase 1 (Q9BUB5 whole entry, looked up): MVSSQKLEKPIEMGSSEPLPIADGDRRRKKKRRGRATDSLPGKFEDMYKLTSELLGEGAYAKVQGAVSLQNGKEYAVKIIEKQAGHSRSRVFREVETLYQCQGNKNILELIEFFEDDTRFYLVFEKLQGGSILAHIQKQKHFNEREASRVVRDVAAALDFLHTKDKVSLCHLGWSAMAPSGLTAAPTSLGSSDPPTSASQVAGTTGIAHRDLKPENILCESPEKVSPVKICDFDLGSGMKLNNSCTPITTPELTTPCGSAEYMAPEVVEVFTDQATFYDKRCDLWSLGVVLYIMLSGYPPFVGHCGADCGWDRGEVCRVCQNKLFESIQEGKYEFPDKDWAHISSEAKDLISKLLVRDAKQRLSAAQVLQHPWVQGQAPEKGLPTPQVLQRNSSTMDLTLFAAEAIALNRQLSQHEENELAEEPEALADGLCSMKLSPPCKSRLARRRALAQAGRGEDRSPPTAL
Summary of the method: (§5)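 Single-point kinase profiling: inhibitor tested at 3 μM against a panel of 60 kinases from different families, activity presented as heatmap.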

[15] = test system: A549; assay: Antitumor activity against human A549 cells xenografted in BALB/C nude mouse assessed as reduction in tumor volume at 75 to 150 mg/kg, po QD for 14 days; assay type: functional, organism-based; conditions: dose 75-150 mg/kg, time 14.0 day
Summary of the method: as §1

[16] = test system: A549; assay: Induction of cell cycle arrest in human A549 cells assessed as decrease in cyclin D3 level at 5 uM incubated for 24 hrs by Western blot analysis; assay type: functional, cell-based
Summary of the method: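 A549 and MDA-MB-231 cells treated 24 h with 5 μM; lysates resolved by SDS-PAGE and immunoblotted for cyclin B1, cyclin D3 and MMP-3.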

[17] = test system: MAP kinase-interacting kinase MNK1/2 (Homo sapiens); assay: Inhibition of MNK in human U-937 cells assessed as inhibition of eIF4E phosphorylation at 10 uM incubated for 2 hrs by Western blot analysis
[18] = Cmax in mouse at 50 mg/kg, po and measured upto 24 hrs; assay type: ADME, organism-based; design: dose 50 mg/kg, time < 24 hrs, route po; conditions: in vivo
[19] = Half life in mouse at 25 mg/kg, iv and measured upto 24 hrs; assay type: ADME, organism-based; conditions: in vivo
[20] = molecular target: Mitogen-activated protein kinase 8 (Homo sapiens) (UniProt P45983); assay: Inhibition of JNK1 (unknown origin) at 3 uM in presence of ATP by kinase assay
Chain of Mitogen-activated protein kinase 8 (Homo sapiens) (P45983 whole entry): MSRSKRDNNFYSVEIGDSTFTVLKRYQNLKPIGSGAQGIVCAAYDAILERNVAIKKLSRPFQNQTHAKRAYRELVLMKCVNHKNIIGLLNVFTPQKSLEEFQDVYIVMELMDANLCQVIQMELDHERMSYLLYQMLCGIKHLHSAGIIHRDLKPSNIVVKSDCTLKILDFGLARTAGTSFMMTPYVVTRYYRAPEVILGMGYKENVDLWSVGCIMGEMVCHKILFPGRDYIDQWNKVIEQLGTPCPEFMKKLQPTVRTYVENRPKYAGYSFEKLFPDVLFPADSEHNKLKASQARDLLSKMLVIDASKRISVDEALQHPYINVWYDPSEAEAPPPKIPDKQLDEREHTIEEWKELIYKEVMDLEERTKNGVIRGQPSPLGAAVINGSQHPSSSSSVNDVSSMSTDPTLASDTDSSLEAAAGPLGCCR

[21] = test system: MEF; assay: Inhibition of MNK in MNK1 knockout mouse MEF cells assessed as inhibition of eIF4E phosphorylation at 1 uM incubated for 2 hrs by Western blot analysis; assay type: cell-based
Summary of the method: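 MEFs lacking MNK1 or MNK2 (wild-type for comparison) treated 2 h at indicated concentrations; lysates immunoblotted for p-eIF4E, which reflects the remaining MNK isoform; quantified from three independent experiments, SEM.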

[22] = Toxicity in BALB/C nude mouse xenografted with human A549 cells assessed as body weight loss at 75 to 150 mg/kg, po QD for 14 days; assay type: organism-based; conditions: in vivo, 336 h, dose 75-150 mg/kg, time 14 day
Summary of the method: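 A549 xenografts in nude mice dosed orally once daily at 75 or 150 mg/kg for 14 days; body weight monitored for tolerability, irinotecan 3 mg/kg as positive control group.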

[23] = Apparent volume of distribution in mouse at 50 mg/kg, po and measured upto 24 hrs; assay type: ADME, organism-based; conditions: in vivo
[24] = test system: A549; assay: Antiproliferative activity against human A549 cells assessed as reduction in cell viability at 5 uM incubated upto 6 days by trypan blue assay; assay type: functional, cell-based; conditions: time <= 6.0 day
Summary of the method: as §3

[25] = molecular target: Eukaryotic translation initiation factor 4E (Homo sapiens) (UniProt P06730); assay: Inhibition of eIF4E phosphorylation in human A549 cells at 5 uM and measured upto 96 hrs by Western blot analysis; assay type: cell-based
Summary of the method: as §2

[26] = species on record: Homo sapiens; assay: Inhibition of QIK (unknown origin) at 3 uM in presence of ATP by kinase assay
Summary of the method: as §5

[27] = molecular target: Mitogen-activated protein kinase 9 (Homo sapiens) (UniProt P45984); assay: Inhibition of JNK2 (unknown origin) at 3 uM in presence of ATP by kinase assay
Chain of Mitogen-activated protein kinase 9 (Homo sapiens) (P45984 whole entry, looked up): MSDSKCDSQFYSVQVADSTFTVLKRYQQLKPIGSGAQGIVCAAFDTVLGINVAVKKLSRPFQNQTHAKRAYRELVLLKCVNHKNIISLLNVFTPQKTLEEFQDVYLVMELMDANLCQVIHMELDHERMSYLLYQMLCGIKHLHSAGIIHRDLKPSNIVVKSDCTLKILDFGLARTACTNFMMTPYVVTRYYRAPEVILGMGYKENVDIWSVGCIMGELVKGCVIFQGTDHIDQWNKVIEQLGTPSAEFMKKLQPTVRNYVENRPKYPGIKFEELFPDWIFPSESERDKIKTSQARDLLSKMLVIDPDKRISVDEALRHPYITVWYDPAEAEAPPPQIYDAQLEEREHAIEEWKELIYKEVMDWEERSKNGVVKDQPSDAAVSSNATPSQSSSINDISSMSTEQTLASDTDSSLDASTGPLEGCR

[28] = test system: MV4-11; assay: Induction of cell cycle arrest in human MV4-11 cells assessed as decrease in cyclin D3 level at 3 uM incubated for 24 hrs by Western blot analysis
[29] = test system: A549; assay: Inhibition of colony formation in human A549 cells at 1 to 5 uM measured after 10 days by crystal violet staining based clonogenic assay; assay type: functional, cell-based; conditions: dose 1-5 µM, time 10.0 day
Summary of the method: as §4

- inhibition [1]: Active
- inhibition [3]: Active
- inhibition [5]: Active
- CL/F [6]: 8.45 mL/min/kg
- AUC(0-t) at 24 h [7]: 80900 ng·h/mL
- inhibition [9]: inactive
- inhibition [11]: Active
- half-life [13]: 265 min
- inhibition [14]: 100%
- inhibition [17]: Active
- Cmax [18]: 17200 ng/mL
- half-life [19]: 204 min
- inhibition [20]: Active
- Vz [23]: 3155 mL/kg
- inhibition [25]: Active
- inhibition [26]: Active
- inhibition [27]: Active
SMILES: CN1CCN(C(=O)c2ccc(-c3nn4c(-c5ccc(C#N)cc5)cnc4s3)cc2)CC1
- T/C [2]: 0.5
- Activity [4]: Active
- Activity [8]: Active
- Activity [10]: 3.3%
- inhibition [12]: Dose-Dependent Effect
- Activity [15]: Dose-Dependent Effect
- Activity [16]: Active
- inhibition [21]: Active
- Activity [22]: < 10%
- Activity [24]: Active
- Activity [28]: Active
- inhibition [29]: Dose-Dependent Effect
